The subject of test [1] is BT-245. The test can be described thus: Growth inhibition of human BT-245 cells expressing mutant K27M at 0.5 to 10 uM after 7 days by Alamar blue assay. The test is classed as functional, cell-based. To be noted: dose 0.5-10 µM, time 7.0 day. Put shortly: (§1)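 Tumor-derived cells were grown in NS-A proliferation medium with bFGF (10 ng/mL), rhEGF (20 ng/mL) and heparin on poly-L-ornithine/laminin coating. They were plated at 7000 cells/well and exposed to EZH2 inhibitor (0.5–10 uM) or DMSO vehicle for 7 days, with media changed every 3 days. Alamar blue was added on day 7 for 6 h and absorbance read at 570 and 600 nm. Percent difference versus untreated growth control was derived from an extinction-coefficient formula; values are the mean of three replicates ± SEM.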

Test [2] relates to BT-245. The test can be described thus: Growth inhibition of K27M knock-out human BT-245 cells at 0.5 to 10 uM after 7 days by Alamar blue assay. The note with it: dose 0.5-10 µM, time 7.0 day. It is filed as functional, cell-based. Put shortly:
as §1
On the technique in general: The colour change of resazurin is a common sign of viable cells or microbes.

Test [3] has as its system BT-245. The experiment in a line: Growth inhibition of K27M knock-out human BT-245 cells at 5 uM assessed as normalized cell index after 7 days by Alamar blue assay relative to control. It is filed as functional. To be noted: time 7 day. In outline: as §1
Test [4] deals with Histone-lysine N-methyltransferase EZH2 (Homo sapiens) (UniProt Q15910). The test can be described thus: Inhibition of EZH2 in human G477 cells assessed as decrease in H3K27me3 deposition by western blot method. It is filed as cell-based. For orientation: A western blot detects proteins with antibodies after separation by electrophoresis.
Test [5] relates to BT-245. The test can be described thus: Growth inhibition of human BT-245 cells expressing mutant K27M at 10 uM assessed as normalized cell index after 7 days by Alamar blue assay relative to control. The test is classed as functional. To be noted: time 7 day. Put shortly: as §1
Test [6] has as its system BT-245. The experiment in a line: Growth inhibition of human BT-245 cells expressing mutant K27M at 5 uM assessed as normalized cell index after 7 days by Alamar blue assay relative to control. The test is classed as functional. The note with it: time 7 day. Put shortly:
as §1

Test [7] deals with BT-245. The test can be described thus: Growth inhibition of K27M knock-out human BT-245 cells at 8 uM assessed as normalized cell index after 7 days by Alamar blue assay relative to control. The test is classed as functional. To be noted: time 7 day. In outline: as §1
Test [8] has as its target Histone-lysine N-methyltransferase EZH2 (Homo sapiens) (UniProt Q15910). The test can be described thus: Inhibition of EZH2 in human G477 cells assessed as decrease in H3K27me2 deposition by western blot method. It is filed as cell-based.
In test [9] the test system is BT-245. The experiment in a line: Growth inhibition of K27M knock-out human BT-245 cells at 3.5 uM assessed as normalized cell index after 7 days by Alamar blue assay relative to control. The test is classed as functional. The note with it: time 7 day. In outline: as §1
Test [10] deals with BT-245. The experiment in a line: Growth inhibition of human BT-245 cells expressing mutant K27M at 2.5 uM assessed as normalized cell index after 7 days by Alamar blue assay relative to control. It is filed as functional. To be noted: time 7 day. Put shortly: as §1
Test [11] relates to BT-245. The experiment in a line: Growth inhibition of human BT-245 cells expressing mutant K27M at 3.5 uM assessed as normalized cell index after 7 days by Alamar blue assay relative to control. The note with it: time 7 day. The test is classed as functional. In outline:
as §1

Test [12] concerns the target Histone-lysine N-methyltransferase EZH2 (Homo sapiens) (UniProt Q15910). The experiment in a line: Inhibition of EZH2 in human BT-245 cells expressing mutant K27M assessed as decrease in H3K27me3 deposition by western blot method. It is filed as cell-based.
The subject of test [13] is BT-245. The test can be described thus: Growth inhibition of K27M knock-out human BT-245 cells at 2.5 uM assessed as normalized cell index after 7 days by Alamar blue assay relative to control. The test is classed as functional. To be noted: time 7 day. Put shortly: as §1
For test [14], the system named is BT-245. The test can be described thus: Growth inhibition of K27M knock-out human BT-245 cells at 1.5 uM assessed as normalized cell index after 7 days by Alamar blue assay relative to control. The test is classed as functional. To be noted: time 7 day. Put shortly: as §1
The test system of test [15] is BT-245. The experiment in a line: Growth inhibition of human BT-245 cells expressing mutant K27M at 3 uM assessed as normalized cell index after 7 days by Alamar blue assay relative to control. The note with it: time 7 day. It is filed as functional. In outline:
as §1

Test [16] has as its system BT-245. The experiment in a line: Growth inhibition of K27M knock-out human BT-245 cells at 3 uM assessed as normalized cell index after 7 days by Alamar blue assay relative to control. It is filed as functional. The note with it: time 7 day. Put shortly:
as §1

Test [17] has as its system BT-245. The experiment in a line: Growth inhibition of K27M knock-out human BT-245 cells at 7 uM assessed as normalized cell index after 7 days by Alamar blue assay relative to control. To be noted: time 7 day. The test is classed as functional. Put shortly: as §1
In test [18] the test system is BT-245. The test can be described thus: Growth inhibition of human BT-245 cells expressing mutant K27M at 7 uM assessed as normalized cell index after 7 days by Alamar blue assay relative to control. The test is classed as functional. To be noted: time 7 day. In outline:
as §1

The target of test [19] is Histone-lysine N-methyltransferase EZH2 (Homo sapiens) (UniProt Q15910). The experiment in a line: Inhibition of EZH2 in human BT-245 cells expressing mutant K27M assessed as decrease in H3K27me2 deposition by western blot method. The test is classed as cell-based.
For test [20], the system named is BT-245. The experiment in a line: Growth inhibition of K27M knock-out human BT-245 cells at 4 uM assessed as normalized cell index after 7 days by Alamar blue assay relative to control. The test is classed as functional. The note with it: time 7 day. In outline: as §1
Test [21] has as its system BT-245. The test can be described thus: Growth inhibition of human BT-245 cells expressing mutant K27M at 4 uM assessed as normalized cell index after 7 days by Alamar blue assay relative to control. The test is classed as functional. To be noted: time 7 day. Put shortly:
as §1

The test system of test [22] is BT-245. The test can be described thus: Growth inhibition of K27M knock-out human BT-245 cells at 10 uM assessed as normalized cell index after 7 days by Alamar blue assay relative to control. To be noted: time 7 day. The test is classed as functional. In outline:
as §1

Test [23] relates to BT-245. The test can be described thus: Growth inhibition of human BT-245 cells expressing mutant K27M at 1.5 uM assessed as normalized cell index after 7 days by Alamar blue assay relative to control. It is filed as functional. The note with it: time 7 day. Put shortly: as §1

Activity calls are given as the source filed them. The rule behind the calls is not given here.

The record followed here is ChEMBL document CHEMBL5712905, “H3K27M induces defective chromatin spread of PRC2-mediated repressive H3K27me2/me3 and is essential for glioma tumorigenesis” (2019).

Histone-lysine N-methyltransferase EZH2 (Homo sapiens), sequence (Q15910 whole entry, looked up): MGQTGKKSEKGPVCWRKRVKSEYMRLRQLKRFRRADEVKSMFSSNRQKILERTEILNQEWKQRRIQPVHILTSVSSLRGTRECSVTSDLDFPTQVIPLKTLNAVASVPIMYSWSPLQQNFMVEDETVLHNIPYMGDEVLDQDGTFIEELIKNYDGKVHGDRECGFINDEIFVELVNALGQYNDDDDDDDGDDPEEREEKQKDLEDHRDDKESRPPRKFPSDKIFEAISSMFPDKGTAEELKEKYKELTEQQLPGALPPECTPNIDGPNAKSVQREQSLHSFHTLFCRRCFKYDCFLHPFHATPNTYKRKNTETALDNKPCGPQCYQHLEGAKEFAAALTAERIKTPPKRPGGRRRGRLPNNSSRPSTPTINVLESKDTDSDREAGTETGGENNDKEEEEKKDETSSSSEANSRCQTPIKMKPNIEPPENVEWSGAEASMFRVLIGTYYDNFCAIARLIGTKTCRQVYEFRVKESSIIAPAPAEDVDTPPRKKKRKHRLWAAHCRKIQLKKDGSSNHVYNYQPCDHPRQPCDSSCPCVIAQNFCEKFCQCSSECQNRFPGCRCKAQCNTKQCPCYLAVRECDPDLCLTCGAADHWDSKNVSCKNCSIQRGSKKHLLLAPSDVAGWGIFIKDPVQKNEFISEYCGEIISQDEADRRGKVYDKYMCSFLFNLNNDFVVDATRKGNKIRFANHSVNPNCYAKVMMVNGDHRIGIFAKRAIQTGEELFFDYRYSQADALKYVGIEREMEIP

`CCCc1cc(C)[nH]c(=O)c1CNC(=O)c1cc(-c2ccnc(N3CCN(C)CC3)c2)cc2c1cnn2C(C)C`: the result with BT-245 [1] and in the test on BT-245 [2] was Active.

Consider `CCCc1cc(C)[nH]c(=O)c1CNC(=O)c1cc(-c2ccc(N3CCN(C(C)C)CC3)nc2)cc2c1cnn2C(C)C`, for which the Activity_index in the test on BT-245 [3] is 108.08%; in the test with BT-245 [5], 27.95%; in the test with BT-245 [6], 73.66%; in the test with BT-245 [7] it was 63.65%; in the test on BT-245 [9] it was 97.97%; in the test with BT-245 [10] it was 96%. The Activity_index in the test on BT-245 [11] turned out to be 92.89%; with BT-245 [13] it was 106.57%; in the test on BT-245 [14], 107.71%; with BT-245 [15], 93.39%; in the test on BT-245 [16] it was 112.32%; in the test with BT-245 [17], 106.11%. In addition, the Activity_index in the test on BT-245 [18] is 25.18%; with BT-245 [20], 109.66%; in the test on BT-245 [21], 85.7%; in the test with BT-245 [22], 50.02%; in the test on BT-245 [23] it was 93.5%. Moreover, the inhibition entry in [4], in test [8], in test [12] and in test [19] was “Active” throughout.
